Assay results reported in ChEMBL document CHEMBL1123881, “Synthesis and antiarrhythmic activity of new 3-[2-(omega-aminoalkoxy)phenoxy]-4-phenyl-3-buten-2-ones and related compounds” (J Med Chem, 1987).
Converted amounts (≈) assume the structure as drawn.

Assays:
Rattus norvegicus [1] = assay: Antiarrhythmic activity ( protection against CaCl2 induced ventricular fibrillation ) in anesthetized rat administered intravenously; type: functional; conditions: Heart, iv
Outline: (§1)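 Sprague-Dawley albino rats, 180-200 g, conscious or urethane-anesthetized (2.8 g/kg sc). Compound given via caudal or portal vein 2 min, or orally 60 min, before rapid iv 8% CaCl2 at 1 mL/kg. Lead II ECG monitored for fibrillation within 10 min. Five to ten rats per dose.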

[2] = The compound was tested for acute toxicity when given intraperitoneally in mouse.; type: organism-based; conditions: in vivo, ip
Outline: (§2)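 Albino CF1 mice of both sexes, 18-20 g, dosed intraperitoneally; survivors observed for 1 week; ten mice per dose. LD50 derived by probit method, confidence limits at p = 0.05.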

Oryctolagus cuniculus = species: Oryctolagus cuniculus; assay: Tested in vitro for antiarrhythmic activity in isolated rabbit atria; type: functional; conditions: Heart
Outline: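 Atria from New Zealand rabbits in oxygenated Ringer-Locke at 29 °C, paced with 10-ms, 10-V rectangular pulses at rising frequency to find the maximum driven frequency. This was remeasured before and 10, 15 and 20 min after drug addition. Dose-response curves on the same tissue, repeated 3-5 times. EC values by probit.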

[3] = The compound was tested for acute toxicity when given intravenously in rat; type: organism-based; conditions: in vivo, iv
Outline: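 Sprague-Dawley rats of both sexes, 120-140 g, dosed intravenously; survivors observed for 1 week. LD50 derived by probit method, confidence limits at p = 0.05.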

[4] = The compound was tested for acute toxicity when given intraperitoneally in mouse; type: organism-based; conditions: in vivo, ip; outline: as §2
Canis familiaris [5] = assay: Antiarrhythmic activity ( protection against epinephrine induced ventricular fibrillation ) in post infarcted conscious dog administered iv(ear or caudal vein); type: functional; conditions: Canis lupus familiaris, Heart
Mus musculus [6] = assay: Antiarrhythmic activity ( protection against aconitine induced initial arrhythmia ) in anesthetized mouse administered through iv(ear or caudal vein); type: functional; conditions: Heart
Outline: (§3)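 Albino CF1 mice of both sexes, 20-22 g, pentobarbital-anesthetized (60 mg/kg ip), lead II ECG. Dosing iv (caudal vein) 2 min or orally 60 min before aconitine infusion, 8 µg/mL at 0.32 mL/min for 3 min. ECG read every 10 s. Endpoint is time to initial arrhythmia and to ventricular tachycardia. Ten mice per dose; probit analysis.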

Mus musculus [7] = assay: Antiarrhythmic activity ( protection against aconitine induced ventricular tachycardia) in anesthetized mouse administered perorally; type: functional; conditions: Heart, po; outline: as §3
Canis familiaris [8] = assay: The compound was tested for antiarrhythmic activity in infarcted conscious dog through iv(ear or caudal vein); type: functional; conditions: Canis lupus familiaris, Heart
Outline: (§4)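 Beagle dogs of both sexes, 10-14 kg, coronary ligature under pentobarbital (30 mg/kg iv) with artificial ventilation. Next day, dogs without spontaneous arrhythmia get epinephrine 2-10 µg/kg iv (ear vein). Compound then given iv. ECG at 5-180 min, with epinephrine re-challenge at each time. Maximal ectopic beats/min counted before and after each dose, in 2-4 dogs.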

Rattus norvegicus [9] = assay: Antiarrhythmic activity ( protection against CaCl2 induced ventricular fibrillation ) in conscious rat administered intravenously; type: functional; conditions: Heart, iv; outline: as §1
Rattus norvegicus [10] = assay: The compound was tested for blood electrolyte K+ in rat serum when induced through femoral vein (iv),at 20 mg/kg; type: functional
Outline: (§5)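 Sprague-Dawley rats of both sexes, 140-150 g. Serum K+ measured by flame photometry 1 h after iv dosing. Five rats per dose.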

Mus musculus [11] = assay: Antiarrhythmic activity ( protection against aconitine induced initial arrhythmia ) in anesthetized mouse administered perorally; type: functional; conditions: Heart, po; outline: as §3
Rattus norvegicus [12] = assay: Antiarrhythmic activity (protection against CaCl2 induced ventricular fibrillation) in anesthetized rat administered through portal vein (ipv); type: functional; conditions: Heart; outline: as §1
Rattus norvegicus [13] = assay: The compound was tested for activity on heart rate in anesthetized rat when induced through portal vein (ipv),at 14 mg/kg; type: functional
Outline: (§6)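 Heart rate in anesthetized rats, given iv (femoral vein) or into the portal vein. Rate recorded a few seconds before drug administration.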

Mus musculus [14] = assay: Antiarrhythmic activity ( protection against aconitine induced ventricular tachycardia) in anesthetized mouse administered through iv(ear or caudal vein); type: functional; conditions: Heart; outline: as §3
Rattus norvegicus [15] = assay: Antiarrhythmic activity ( protection against CaCl2 induced ventricular fibrillation ) in conscious rat administered orally (po); type: functional; conditions: Heart; outline: as §1
Rattus norvegicus [16] = assay: Activity on heart rate in anesthetized rat when induced through femoral vein (iv), at 5 mg/kg; type: functional; outline: as §6
Rattus norvegicus [17] = assay: The compound was tested for antiarrhythmic activity ( protection against CaCl2 induced ventricular fibrillation ) in anesthetized rat.; type: functional; conditions: Heart; outline: as §1
Mus musculus [18] = species: Mus musculus; assay: The compound was tested for effective concentration (intradermal injection) that caused local anesthesia in 50% of mice by tail-clip method; type: functional, organism-based
Outline: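 Tail-clip test in albino CF1 mice of both sexes, 18-20 g. Intradermal tail injection of 0.1 mL/mouse about 1 cm from the root.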

Mus musculus [19] = assay: Antiarrhythmic activity ( protection against aconitine induced initial arrhythmia ) in anesthetized mouse administered through iv.; type: functional; conditions: Heart; outline: as §3
Mus musculus [20] = assay: Antiarrhythmic activity ( protection against aconitine induced ventricular tachycardia) in anesthetized mouse administered through iv.; type: functional; conditions: Heart; outline: as §3
Canis familiaris [21] = assay: Antiarrhythmic activity ( protection against epinephrine induced ventricular fibrillation ) in post infarcted conscious dog administered iv.; type: functional; conditions: Canis lupus familiaris, Heart
Rattus norvegicus [22] = assay: The compound was tested for blood electrolyte K+ in rat serum when induced through femoral vein (iv) at dose of 5 mg/kg; type: functional; outline: as §5
Canis familiaris [23] = assay: The compound was tested for antiarrhythmic activity in infarcted conscious dog through iv; type: functional; conditions: Canis lupus familiaris, Heart; outline: as §4
Rattus norvegicus [24] = assay: The compound was tested for activity on heart rate in anesthetized rat when induced through femoral vein (iv) at dose of 1 mg/kg; type: functional; outline: as §6
Rattus norvegicus [25] = assay: The compound was tested for activity on heart rate in anesthetized rat when induced through portal vein (ipv) at dose of 1 mg/kg; type: functional; outline: as §6

## CC(=O)/C(=C\c1ccccc1)Oc1cc(Cl)ccc1OCCN1CCCCC1
Rattus norvegicus [1]
  ED50: 0.9 mg/kg
[2]
  LD50: 185 mg/kg
Oryctolagus cuniculus
  EC30: 3 µg/mL (≈ 7.5 µM)

## CC(=O)/C(=C\c1ccccc1)Oc1ccccc1OCC(C)N(C)C (stereo not drawn)
Rattus norvegicus [1]
  ED50: 0.9 mg/kg
[2]
  LD50: 45 mg/kg
Oryctolagus cuniculus
  EC30: 2 µg/mL (≈ 5.89 µM)

## CC(=O)/C(=C\c1ccccc1)Oc1ccccc1OCCCN(C)C
[3]
  LD50: 13.5 mg/kg
[2]
  LD50: 110 mg/kg
Oryctolagus cuniculus
  EC30: 3 µg/mL (≈ 8.84 µM)

## CCN(CC)CCOc1ccccc1OCC(C)O (stereo not drawn)
Rattus norvegicus [1]
  ED50: 7.1 mg/kg
[4]
  LD50: 187 mg/kg
Oryctolagus cuniculus
  EC30: 15 µg/mL (≈ 56.1 µM)

## C=C[C@H]1CN2CC[C@H]1C[C@@H]2[C@@H](O)c1ccnc2ccc(OC)cc12 [QUINIDINE]
Canis familiaris [5]
  ED50: 1 mg/kg
Mus musculus [6]
  ED50: 15.2 mg/kg
Mus musculus [7]
  ED50: 158 mg/kg
Canis familiaris [8]
  ED50: 5.5 mg/kg
Rattus norvegicus [9]
  ED50: 3.2 mg/kg
Rattus norvegicus [10]
  Activity: 3%
Mus musculus [11]
  ED50: 122 mg/kg
Rattus norvegicus [12]
  ED50: 13.5 mg/kg
Rattus norvegicus [13]
  Activity: -36%
Mus musculus [14]
  ED50: 14 mg/kg
Rattus norvegicus [15]
  ED50: 47.7 mg/kg
Oryctolagus cuniculus
  EC30: 3.9 µg/mL (≈ 12 µM)
Rattus norvegicus [16]
  Activity: -30%

## CCN(CC)CCOc1ccccc1OC(Cc1ccccc1)C(C)=O (stereo not drawn)
Rattus norvegicus [1]
  ED50: 0.75 mg/kg
[3]
  LD50: 11.7 mg/kg
[4]
  LD50: 92 mg/kg
Oryctolagus cuniculus
  EC30: 10 µg/mL (≈ 28.1 µM)

## CC(=O)/C(=C\c1ccccc1)Oc1ccccc1OCCN(C(C)C)C(C)C
Rattus norvegicus [1]
  ED50: 0.5 mg/kg
[3]
  LD50: 10.1 mg/kg
[4]
  LD50: 125 mg/kg
Oryctolagus cuniculus
  EC30: 1 µg/mL (≈ 2.62 µM)

## CCN(CC)CCNC(=O)c1ccc(N)cc1 [PROCAINAMIDE]
Rattus norvegicus [1]
  ED50: 48.1 mg/kg
[3]
  LD50: 121 mg/kg
[4]
  LD50: 312 mg/kg
Oryctolagus cuniculus
  EC30: 45.8 µg/mL (≈ 195 µM)

## CCN(CC)CCOc1ccccc1OC(Cc1ccccc1)C(C)O (stereo not drawn)
Rattus norvegicus [1]
  ED50: 1 mg/kg
[4]
  LD50: 85 mg/kg
Oryctolagus cuniculus
  EC30: 2.5 µg/mL (≈ 6.99 µM)

## C/C=C(/Oc1ccccc1OCCN(CC)CC)C(C)=O
Rattus norvegicus [1]
  ED50: 3 mg/kg
[2]
  LD50: 80 mg/kg
Oryctolagus cuniculus
  EC30: 5 µg/mL (≈ 17.2 µM)

## CC(=O)/C(=C\c1ccccc1)Oc1ccccc1OCCN1CCCC1
Rattus norvegicus [1]
  ED50: 1 mg/kg
[4]
  LD50: 45 mg/kg
Oryctolagus cuniculus
  EC30: 3 µg/mL (≈ 8.54 µM)

## CCN(CC)CCOc1ccccc1OCC(C)=O
Rattus norvegicus [1]
  ED50: 7 mg/kg
[4]
  LD50: 125 mg/kg
Oryctolagus cuniculus
  EC30: 15 µg/mL (≈ 56.5 µM)

## CC(=O)/C(=C\c1ccccc1)Oc1ccccc1OCCCN(C(C)C)C(C)C
Rattus norvegicus [1]
  ED50: 0.1 mg/kg
[3]
  LD50: 11.4 mg/kg
[2]
  LD50: 60 mg/kg
Oryctolagus cuniculus
  EC30: 0.32 µg/mL (≈ 0.809 µM)

## CCN(CC)CCCOc1ccccc1O/C(=C/c1ccccc1)C(C)=O
Rattus norvegicus [17]
  ED50: 0.18 mg/kg
Mus musculus [18]
  EC50: 0.0099 µg/mL (≈ 0.0269 µM)
Mus musculus [7]
  ED50: 83 mg/kg
Mus musculus [19]
  ED50: 4.3 mg/kg
Mus musculus [20]
  ED50: 4.9 mg/kg
Rattus norvegicus [9]
  ED50: 0.3 mg/kg
Canis familiaris [21]
  ED50: 1 mg/kg
Mus musculus [11]
  ED50: 82 mg/kg
Rattus norvegicus [22]
  Activity: -8%
Rattus norvegicus [12]
  ED50: 0.6 mg/kg
[3]
  LD50: 11.1 mg/kg
Canis familiaris [23]
  ED50: 1 mg/kg
Rattus norvegicus [24]
  Activity: -6%
Rattus norvegicus [15]
  ED50: 35 mg/kg
[2]
  LD50: 95 mg/kg
Oryctolagus cuniculus
  EC30: 0.41 µg/mL (≈ 1.12 µM)
Rattus norvegicus [25]
  Activity: 4%

## CC(=O)/C(=C\c1ccccc1)Oc1ccccc1OCCN1CCCCC1
[3]
  LD50: 11.2 mg/kg
[4]
  LD50: 63 mg/kg
Oryctolagus cuniculus
  EC30: 3 µg/mL (≈ 8.21 µM)
